RGS4 inh: inhibitors of human RGS4; B-score at 10 µM; P49798; hit rate 0.45% among 310,000; HEK293 M3R/RGS4 inducible, Fluo-4 calcium flux; active compounds read high; triggered by carbachol at its EC20; AID 463165;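 active = B-score, a plate-corrected calcium signal, over three deviations above library mean, with baseline fluorescence within five deviations of library mean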;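 note: RGS4 expression induced by doxycycline in cells with stable M3 receptor; B-score is computed from the integrated fluorescence ratio over baseline after carbachol; higher B-score means a larger calcium signal and so more RGS4 inhibition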
MrgX1 agonist: agonists of human MrgX1 receptor; MrgX1-HEK293 cells, Fluo-4 calcium fluorescence, agonist mode; active compounds read high; B-score at 10 µM; hit rate 0.44% among 310,000;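 active = calcium response B-score plate-corrected fluorescence ratio at least 3 library SD, with starting fluorescence B-score inside 5 SD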
Target sequence (Q96LB2 whole entry, looked up): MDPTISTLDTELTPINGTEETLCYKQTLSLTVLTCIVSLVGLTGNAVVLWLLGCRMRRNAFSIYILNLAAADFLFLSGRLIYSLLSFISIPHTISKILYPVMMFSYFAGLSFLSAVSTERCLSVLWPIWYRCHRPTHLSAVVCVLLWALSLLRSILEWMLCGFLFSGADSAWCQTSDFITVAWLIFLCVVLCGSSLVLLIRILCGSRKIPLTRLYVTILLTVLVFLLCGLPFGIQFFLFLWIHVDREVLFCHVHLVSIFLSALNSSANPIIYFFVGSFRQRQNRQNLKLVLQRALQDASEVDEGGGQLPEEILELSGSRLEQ
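Test system: HEK293 cells stably expressing human MrgX1 receptor; Input: fifteen thousand cells per well; Dosing: compound delivered in addition one of three; Schedule: overnight seeding, then 1 h dark dye loading; Technique: Fluo-4 NW calcium fluorescence; Measure: B-scored fluorescence response ratio; Controls: positive and negative controls per plate.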
RGS4 pot: RGS4 potentiation or activation; hit rate 0.92% among 310,000; HEK293 M3R/inducible RGS4, carbachol calcium flux Fluo4; active compounds read low; B-score at 10 µM;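 active = B-score of the integrated calcium signal more than 4 SD below the library mean, with starting fluorescence not abnormally high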;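 note: negative B-score means reduced calcium response which marks RGS4 activation or potentiation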
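Assay system: Inducible-RGS4 HEK293 cells carrying M3 receptor | Schedule: Compound preincubation 20 min at room temperature before agonist | Signal: Kinetic calcium fluorescence imaging with Fluo4-AM dye, 2 µM | Read-out basis: B score from integrated fluorescence ratio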
MrgX1 PAM: allosterically activates human MrgX1 receptor signaling | MrgX1-HEK293, Fluo-4 calcium flux, FDSS; active compounds read high | hit rate 0.63% among 310,000 | B-score at 10 µM | Q96LB2 | AID 588675;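 active = plate-corrected calcium response at least 3 library SD above typical, normal starting fluorescence, not activating the receptor alone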;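 note: compound read alongside a low EC10 to EC30 dose of BAM8-22 agonist; peak minus trough fluorescence over baseline measured at the second addition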
MrgX1 antag: blocks BAM8-22 activation of human MrgX1 receptor. Q96LB2. MRGX1-HEK293 calcium flux, Fluo-4, BAM8-22 antagonism; active compounds read low. B-score at 10 µM. hit rate 1.3% among 310,000. AID 588676;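 active = calcium-response B-score plate-corrected more than 3 library SD below zero, starting fluorescence within 5 deviations, no agonist response on first addition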;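 note: peak minus trough fluorescence over baseline after final BAM8-22 challenge near maximal dose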
MrgX1 antag conf: confirmation of human MrgX1 receptor antagonists | shares compounds with MrgX1 antag | hit rate 19% among 2,300 | MrgX1-HEK293, BAM8-22 calcium flux, Fluo-4; active compounds read low | AID 602420 | remaining BAM8-22 calcium response % of control (active compounds read low), % at 10 µM;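 active = remaining agonist calcium response no higher than 100% minus 3 SD of agonist-only control wells, with starting fluorescence near control levels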;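 note: agonist BAM8-22 given at a near maximal EC90 to ECmax level; peak minus minimum fluorescence divided by baseline after agonist addition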
HEK293 Ca flux: MrgX1 antagonist counter-screen hit in parental HEK293 cells. hit rate 2% among 4,000. Fluo-4 calcium fluorescence, FDSS. fluorescence ratio F(max-min)/F0 at 10 µM. shares compounds with MrgX1 antag;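 active = duplicate-averaged calcium fluorescence ratio at least three times the standard deviation of buffer wells, a nonspecific response in parental cells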
HEK293 Ca counter: MrgX1 allosteric activator counter-screen hit in parental HEK293 cells | shares compounds with MrgX1 antag | parental HEK293 calcium flux, Fluo-4 fluorescence ratio; active compounds read high | AID 624114 | fluorescence ratio F(max-min)/F0 at 10 µM | hit rate 0.4% among 4,000;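 active = calcium fluorescence ratio, averaged over duplicates, at least 3 SD of the buffer-well ratio, meaning a nonspecific response in receptor-free cells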;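 note: untransfected parental HEK293 lacking MrgX1 used as counterscreen for MrgX1 allosteric activators; fluorescence change taken during the second addition on a kinetic imager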
HEK293 Ca cntr2: MrgX1 activator counter-screen hit in parental HEK293 cells. shares compounds with MrgX1 antag. Fluo-4 calcium fluorescence (FDSS); active compounds read high. fluorescence ratio F(max-min)/F0 at 10 µM. hit rate 8.7% among 4,000;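 active = calcium fluorescence ratio at least three times the spread of buffer wells, meaning a non-specific response in parental cells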
Active calls of the source: *. The list is not random: actives were taken first. Their share in the collection is about 3.5%.

`O=C(O)c1cc(-c2ccc3c(c2)OCCO3)n[nH]1` gave RGS4 inh inactive, MrgX1 agonist inactive, RGS4 pot inactive, MrgX1 PAM inactive and MrgX1 antag inactive.
`O=C(Cn1nc(C(F)(F)F)cc1C1CC1)Nc1ccccc1F` gave RGS4 inh inactive, MrgX1 agonist inactive, RGS4 pot inactive, MrgX1 PAM inactive, MrgX1 antag -5.1*, MrgX1 antag conf inactive, HEK293 Ca flux inactive, HEK293 Ca counter inactive and HEK293 Ca cntr2 inactive.
Screening Cc1ccc(S(=O)(=O)N2[C@@H](c3ccc(F)cc3)C(C(=O)O)=CC[C@H]2c2cccc(C)c2)cc1 returned MrgX1 agonist inactive, MrgX1 PAM inactive and MrgX1 antag inactive.
Screening O=C(Nc1nc(-c2ccccc2)cs1)c1ccc(=O)[nH]c1 returned RGS4 inh inactive, MrgX1 agonist inactive, RGS4 pot inactive, MrgX1 PAM inactive, MrgX1 antag -4.8*, MrgX1 antag conf inactive, HEK293 Ca flux inactive, HEK293 Ca counter inactive and HEK293 Ca cntr2 inactive.
`COc1ccc(-c2nnc(N(C)C(=O)c3ccco3)s2)cc1OC` gave RGS4 inh inactive, MrgX1 agonist inactive, RGS4 pot inactive, MrgX1 PAM inactive, MrgX1 antag -7.5*, MrgX1 antag conf inactive, HEK293 Ca flux inactive, HEK293 Ca counter inactive and HEK293 Ca cntr2 inactive.

Screening data from PubChem.
